Bioassay records (PubChem)
Yeast superoxide: caloric restriction mimetics inhibiting age-related superoxide in yeast. AID 2690. superoxide response (% of plate mean), % at 10 µM. S. cerevisiae aged cells, superoxide DHE fluorescence; active compounds read low. 330,000 compounds, 0.18% hits;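 active means superoxide response under a set limit, about three screen SD below normal, cut at about 65% in these data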;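 further: yeast aged for seven days with compound at 30 °C before DHE staining; 100% = average MFI of all compound-treated wells on the plate with controls excluded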
rRNA inh HTS: inhibitors of bacterial rRNA selective over humanized ribosomes | 350,000 compounds, 1.6% hits | E. coli WT GFP vs humanized-ribosome RFP mutants, fluorescence, 24 h; active compounds read low; DMSO median 0, no signal -100 | AID 720706 | GFP signal change (wild-type ribosome), % (no concentration beside the values);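 active means significant combined selectivity score with lowered wild-type GFP, culture density cut under 30%, mutant RFP and density less affected; inactive means any of these conditions unmet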
PglD DTNB: PglD (C. jejuni) enzyme inhibition; 360,000 compounds, 0.098% hits; inhibition, % at 12.5 µM; AID 602405; purified PglD enzyme, DTNB colorimetric CoA detection; in the data active means inhibition above about 16%, passing the limit was not always enough
SUMO Mot1 rescue: inhibitors of SUMOylation pathway: yeast Mot1-301 growth rescue. S. cerevisiae Mot1-301 growth rescue, ATP luminescence, 38.5C; percent above DMSO median, 100 means doubled. growth rescue, % at 18.8 µM. 320,000 compounds, 1% hits;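 active means every valid replicate shows activation above 250% relative to neutral control wells; inactive means the rest, any valid replicate at or below 250%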;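 further: OY570 slx delta 5 strain wells were the positive control but not used for scaling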
Cneo AK release: Cryptococcus neoformans lysis via adenylate kinase release. C. neoformans lysis, adenylate kinase release luminescence, 4 h; normalised: neutral wells 0, clomiphene wells 100. lysis activity, % at 15 µM. 360,000 compounds, 0.2% hits;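 active means mean lysis activity across replicates of at least 80%, whatever share of replicates individually reach that level; inactive means mean lysis activity below 80%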
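Assay system: C. neoformans cells. Amount: yeast cell density of 5 × 10^6 cells/mL. Technique: AK luminescence. Buffer or medium: YPD. Times: static 4 h at 37 °C with compound, 1 h detection. Dosing: single-point compound dose. Read-out: lysis from increased AK signal.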
Starred values were filed as active, the others as inactive; · = no result shown; ! = a repeat was not active. Sampled rows, rich in hits. Any-hit rate of the full collection: about 2.2%.

SMILES	Yeast superoxide	rRNA inh HTS	PglD DTNB	SUMO Mot1 rescue	Cneo AK release
Cc1ccccc1NC(=O)/C(C#N)=C\c1cc(C)n(-c2ccc(C(=O)O)cc2)c1C	127	-23*	·	0	·
COc1ccccc1/C=C1\SC(=S)N(CCC(=O)N2CCN(C)CC2)C1=O	87	-19*	-1	94	0
COc1cc(C(=O)Nc2ccc3ccccc3c2)cc(OC)c1OC	109	-25*	·	105	·
Cn1c(N)c(C(=O)N/N=C/c2ccccc2)sc1=S	121	-36*	-5	2	10
CCOc1ccc2nc(NC(=O)CS(=O)(=O)c3ccc(C)cc3)sc2c1	104	-26*	-1	353	-2
Cc1noc(C)c1S(=O)(=O)Nc1ccc2c(c1)CC(=O)N([C@H](C)CO)C[C@@H](C)[C@H](CN(C)Cc1ccc(C(=O)O)cc1)O2	·	3	-1	·	-1
C[C@H]1CN([C@@H](C)CO)C(=O)c2cc(C3=CCCC3)cnc2O[C@@H]1CN(C)Cc1cccc(F)c1	·	-6	-1	·	47
C[C@H](CO)N1C[C@H](C)[C@@H](CN(C)C(=O)Nc2ccccc2)Oc2ccc(NC(=O)NC3CCCCC3)cc2CC1=O	·	-2	0	·	-3
O=C(C[C@@H]1CC[C@H](NC(=O)C2CCOCC2)[C@H](CO)O1)NCc1ccncc1	·	1	·	·	·
COc1ccc(N2CCN(CCS(=O)(=O)c3cc(Cl)ccc3Cl)CC2)cc1	103	-22*	1	16	2
C[C@H]1CN([C@@H](C)CO)C(=O)Cc2cc(NC(=O)CCCCCC(=O)Nc3ccccc3N)ccc2O[C@H]1CN(C)Cc1ccc2c(c1)OCO2	·	-3	-32	·	94*
S=C1NCN(Cc2cccnc2)CN1Cc1ccccc1	113	-5	·	-11	·
NC(=O)c1ccccc1NC(=O)/C=C/c1ccc(Cl)cc1	111	·	-1	7	-3
C[C@@H]1CN([C@H](C)CO)C(=O)c2cc(NC(=O)Cc3ccccc3)ccc2O[C@@H](C)CCCCO[C@H]1CN(C)S(=O)(=O)c1cccs1	·	-1	-1	·	2
COc1ccccc1C(=O)Nc1ccc2c(c1)OC[C@@H](C)N(CC1CC1)C[C@@H](C)[C@H](OC)CN(C)C2=O	·	-4	·	·	·
COc1ccc(-c2ccccc2[C@@H]2[C@@H](C#N)N(C(=O)c3cccnc3)[C@@H]2CO)cc1	·	-2	·	·	·
C=CCOC(=O)[C@H]1[C@@H]2C(=O)O[C@@H](c3ccccc3)[C@@H](c3ccccc3)N2[C@@H](c2ccc(OCCOC(=O)[C@H]3C[C@H]4C(=O)N[C@@H](CC(C)C)C(=O)N4[C@H]3c3cccc(OCCO)c3)cc2)[C@]12C(=O)Nc1ccccc12	·	·	·	·	38
C[C@H]1CN([C@@H](C)CO)C(=O)c2cc(C#CC3CC3)cnc2O[C@@H]1CN(C)C(=O)C1CCCCC1	·	-2	·	·	·
CCC(=O)N1[C@@H]2c3cccc(=O)n3C[C@H]1[C@H](CO)[C@H]2C(=O)NCc1ccccc1	·	2	-1	·	93*
CCCC(=O)Nc1ccc2c(c1)C(=O)N(C)[C@H]1CC[C@@H](CC(=O)Nc3cn(C)nc3C)O[C@H]1CO2	·	2	-2	·	3
O=C(CC1CC1)Nc1ccc2c(c1)[C@H]1C[C@H](CC(=O)N3CCCCC3)O[C@@H](CO)[C@H]1O2	·	4	-1	·	2
S=C(c1ccc(Br)cc1)N1CCN(Cc2ccccc2)CC1	105	-22*	1	67	-3
CO[C@@H]1CN(C)C(=O)c2ccc(NC(=O)Nc3cc(F)ccc3F)cc2OC[C@H](C)N(C)C[C@@H]1C	·	1	-5	·	3
COc1cccc(-c2ccc([C@H]3[C@@H](CO)N4CCCCN(CC5CCOCC5)C[C@H]34)cc2)c1	·	·	0	·	-1
Cc1nn(-c2ccccc2)c(N)c1C(O)(CC(=O)C(F)(F)F)C(F)(F)F (stereo not given)	94	·	·	333*	·
SMILES	Yeast superoxide	rRNA inh HTS	PglD DTNB	SUMO Mot1 rescue	Cneo AK release
COC(=O)Nc1ccc(SCC(=O)c2ccccc2)cc1	114	-25*	·	3	·
CC(=O)Nc1ccc(/C=C(\C#N)C(=O)NC2CCCCC2)cc1	101	-26*	·	8	·
O=C(C[C@@H]1CC[C@H]2[C@@H](COC[C@@H](O)CN2Cc2cccc(C(F)(F)F)c2)O1)NCCc1ccncc1	·	-4	-1	·	4
COc1ccccc1CNCC(=O)Nc1cc(S(=O)(=O)N2CCCCCC2)ccc1Cl	88	-31*	·	16	·
O=S(=O)(/N=C(/Nc1ccc(Cl)c(S(=O)(=O)Nc2ccccc2Cl)c1)c1ccc(F)cc1)c1ccccc1	89	-28*!	·	15	·
CCCCNC(=O)c1ccc(CS(=O)(=O)c2cccc(C(F)(F)F)c2)o1	124	·	7	-3	-1
COc1ccc(NC(=O)CNCc2cccs2)c(OC)c1	·	2	2	·	-3
Cc1ccc(NC(=O)c2scc3c2CCCC3)cc1	102	5	·	3	·
CC(C)CC#Cc1ccc2c(c1)O[C@H](CN(C)C(=O)CN(C)C)[C@@H](C)CN([C@H](C)CO)S2(=O)=O	·	9	2	·	2
O=C(O)c1ccccc1Nc1ccc(OC(F)F)cc1	129	-16*	·	35	·
CC(=O)Nc1ccc(S(=O)(=O)Nc2cccc(-c3csc(C)n3)c2)cc1	113	·	8	-1	10
Cc1ccc(C(=O)CSc2nnnn2Cc2ccccc2)cc1C	98	-28*	·	-6	·
COCCNC(=O)C[C@@H]1C[C@H]2c3cc(NC(=O)C4CCC4)ccc3O[C@H]2[C@@H](CO)O1	·	3	1	·	84*
CCC(C)(C)n1nnnc1C(c1ccc2ncccc2c1)N1CCCC(C)C1 (stereo not given)	97	·	0	342*	-1
COc1cc([C@@H]2CC=C(C(=O)O)[C@H](c3ccc(F)cc3)N2S(=O)(=O)c2ccc(C)cc2)cc(OC)c1OC	101	-6	5	-2	0
O=C(NCCc1c[nH]c2ccccc12)/C(=C/c1cccnc1)NC(=O)c1cccs1	99	-28*	·	4	·
O=[N+]([O-])c1nn(-c2cccc(Cl)c2)n(O)c1=NCc1cccnc1	112	2	·	1	·
COc1cc2ccc(=O)oc2c(O)c1OCC=C(C)C	95	-21*	0	-7	-3
Cc1c(-n2c(SCC(C)C)nc3ccccc3c2=O)c(=O)n(-c2ccccc2)n1C	114	-26*	11	-17	2
CN=c1scc(-c2cccs2)n1/N=C/c1ccccc1O	101	-27*	·	16	·
O=C(/C=C/c1cccc([N+](=O)[O-])c1)c1cccs1	106	-1	-3	0	-1
Nc1nc(N)nc(-c2ccc([N+](=O)[O-])o2)n1	·	-5.3*	·	·	·
CO[C@H]1CN(C)C(=O)c2cc(NC(=O)C3CC3)ccc2OC[C@@H](C)N(C(=O)c2ccccc2)C[C@H]1C	·	-2	-4	·	-10
CN(C)c1ccc(NS(=O)(=O)c2ccc(Cl)cc2)cc1	85	·	·	3	·
Cc1noc(C)c1NC(=O)N[C@H]1CC[C@H](CCNC(=O)C2CCCCC2)O[C@@H]1CO	·	2	-3	·	8
CCOC(=O)C1CCCN(C(=O)c2csc(-c3ccc4c(c3)CCO4)n2)C1 (stereo not given)	112	-41*	3	-9	-1
